The source of these data is ChEMBL document CHEMBL4368918, “Structure-Based Design of Inhibitors Selective for Human Proteasome β2c or β2i Subunits” (J Med Chem, 2019).

The term IC50 denotes the concentration at which inhibition is half-maximal. Read a high IC50 as lower potency.

For the first experiment, the target named is T1, Proteasome subunit beta type-9 (Homo sapiens, UniProt P28065).
T1 sequence (P28065 whole entry): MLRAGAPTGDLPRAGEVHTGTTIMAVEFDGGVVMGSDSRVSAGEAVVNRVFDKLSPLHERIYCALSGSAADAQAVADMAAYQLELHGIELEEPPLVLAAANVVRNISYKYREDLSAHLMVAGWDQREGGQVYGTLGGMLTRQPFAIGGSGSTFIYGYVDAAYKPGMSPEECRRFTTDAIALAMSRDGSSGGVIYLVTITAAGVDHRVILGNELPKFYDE
In words: Inhibition of 20S immunoproteasome beta 1 in human Raji cell lysates after 1 hr by competitive ABPP assay. It is filed as subcellular, Lysate. In outline: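 Raji cells were sonicated in 3 volumes of Tris pH 7.5 lysis buffer containing DTT, MgCl₂, sucrose, 2 mM ATP and 0.05% digitonin. Lysate (5 μg protein, in buffer with 2 mM ATP and glycerol) was preincubated with inhibitor for 1 h at 37 °C, then with a cocktail of three fluorescent ABPs for 1 h. […] In-gel fluorescence densitometry was normalized to mock. IC50 came from the mean of three experiments.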
`COc1ccc(C[C@H](NC(=O)[C@H](C)NC(=O)CN2CCOCC2)C(=O)N[C@@H](C[C@@H]2CCCc3ccccc32)C(=O)[C@@]2(C)CO2)cc1` came in with an IC50 of more than 100 µM.

As to `COc1ccc(C[C@H](NC(=O)[C@H](C)NC(=O)CN2CCOCC2)C(=O)N[C@@H](C[C@H]2CCCc3ccccc32)C(=O)[C@@]2(C)CO2)cc1`, the IC50 is more than 100 µM.

`COc1ccc(C[C@H](NC(=O)[C@H](C)NC(=O)CN2CCOCC2)C(=O)N[C@@H](C[C@@H]2CCC[C@H]3CCCC[C@H]32)C(=O)[C@@]2(C)CO2)cc1` came in with an IC50 of more than 100 µM.

As to `COc1ccc(C[C@H](NC(=O)[C@H](C)NC(=O)CN2CCOCC2)C(=O)N[C@@H](CCC2CCCCC2)C(=O)[C@@]2(C)CO2)cc1`, the IC50 was more than 100 µM.

Regarding `COc1ccc(C[C@H](NC(=O)[C@H](C)NC(=O)CN2CCOCC2)C(=O)N[C@@H](C[C@H]2CCCC3CCCCC32)C(=O)[C@@]2(C)CO2)cc1` (stereo partly drawn), the IC50 is more than 100 µM.

Compound `COc1ccc(C[C@H](NC(=O)[C@H](C)NC(=O)CN2CCOCC2)C(=O)N[C@@H](CC2CCCC3CCCCC32)C(=O)[C@@]2(C)CO2)cc1` (stereo partly drawn) gave an IC50 of more than 100 µM.

The target in another experiment is T2, Proteasome subunit beta type-8 (Homo sapiens, UniProt P28062).
T2 sequence (P28062 whole entry): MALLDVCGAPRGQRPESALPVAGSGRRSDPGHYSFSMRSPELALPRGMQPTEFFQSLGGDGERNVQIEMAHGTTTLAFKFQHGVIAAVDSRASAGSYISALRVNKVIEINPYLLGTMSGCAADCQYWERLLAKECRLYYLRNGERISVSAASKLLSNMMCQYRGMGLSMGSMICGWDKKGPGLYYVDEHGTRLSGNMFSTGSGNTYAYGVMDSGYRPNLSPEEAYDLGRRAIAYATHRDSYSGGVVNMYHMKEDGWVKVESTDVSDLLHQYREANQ
In words: Inhibition of 20S immunoproteasome beta 5 in human Raji cell lysates after 1 hr by competitive ABPP assay. It is filed as subcellular, Lysate.
In turn, `COc1ccc(C[C@H](NC(=O)[C@H](C)NC(=O)CN2CCOCC2)C(=O)N[C@@H](C[C@@H]2CCCc3ccccc32)C(=O)[C@@]2(C)CO2)cc1` returned an IC50 of more than 100 µM.

Compound `COc1ccc(C[C@H](NC(=O)[C@H](C)NC(=O)CN2CCOCC2)C(=O)N[C@@H](C[C@H]2CCCc3ccccc32)C(=O)[C@@]2(C)CO2)cc1` displayed an IC50 of more than 100 µM.

`COc1ccc(C[C@H](NC(=O)[C@H](C)NC(=O)CN2CCOCC2)C(=O)N[C@@H](C[C@@H]2CCC[C@H]3CCCC[C@H]32)C(=O)[C@@]2(C)CO2)cc1` came in with an IC50 of 28.4 µM.

Consider `COc1ccc(C[C@H](NC(=O)[C@H](C)NC(=O)CN2CCOCC2)C(=O)N[C@@H](C[C@H]2CCCC3CCCCC32)C(=O)[C@@]2(C)CO2)cc1` (stereo partly drawn), for which the IC50 was more than 100 µM.

In turn, `COc1ccc(C[C@H](NC(=O)[C@H](C)NC(=O)CN2CCOCC2)C(=O)N[C@@H](CC2CCCC3CCCCC32)C(=O)[C@@]2(C)CO2)cc1` (stereo partly drawn) showed an IC50 of more than 100 µM.

In another experiment the target is T3, Proteasome subunit beta type-6 (Homo sapiens, UniProt P28072).
T3 sequence (P28072 whole entry): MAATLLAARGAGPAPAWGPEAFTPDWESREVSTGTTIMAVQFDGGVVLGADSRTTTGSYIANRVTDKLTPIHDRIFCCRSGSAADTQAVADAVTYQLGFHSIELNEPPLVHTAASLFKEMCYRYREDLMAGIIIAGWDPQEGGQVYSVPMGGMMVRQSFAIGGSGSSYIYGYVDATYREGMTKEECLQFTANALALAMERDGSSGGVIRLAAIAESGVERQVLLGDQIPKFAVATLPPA
Kind of experiment: Inhibition of 20S constitutive proteasome beta 1 caspase-like activity in human Raji cell lysates after 1 hr by competitive ABPP assay. It is filed as subcellular, Lysate. In outline:
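Raji cells were sonicated in 3 volumes of Tris pH 7.5 lysis buffer containing DTT, MgCl₂, sucrose, 2 mM ATP and 0.05% digitonin. Lysate (5 μg protein, in buffer with 2 mM ATP and glycerol) was preincubated with inhibitor for 1 h at 37 °C, then with a cocktail of three fluorescent ABPs for 1 h. In-gel fluorescence densitometry was normalized to mock. IC50 came from the mean of three experiments.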
With `COc1ccc(C[C@H](NC(=O)[C@H](C)NC(=O)CN2CCOCC2)C(=O)N[C@@H](C[C@@H]2CCCc3ccccc32)C(=O)[C@@]2(C)CO2)cc1`, the IC50 is more than 100 µM.

In turn, `COc1ccc(C[C@H](NC(=O)[C@H](C)NC(=O)CN2CCOCC2)C(=O)N[C@@H](C[C@H]2CCCc3ccccc32)C(=O)[C@@]2(C)CO2)cc1` had an IC50 of more than 100 µM.

For the compound `COc1ccc(C[C@H](NC(=O)[C@H](C)NC(=O)CN2CCOCC2)C(=O)N[C@@H](C[C@@H]2CCC[C@H]3CCCC[C@H]32)C(=O)[C@@]2(C)CO2)cc1`, the IC50 turned out to be 53 µM.

With `COc1ccc(C[C@H](NC(=O)[C@H](C)NC(=O)CN2CCOCC2)C(=O)N[C@@H](CCC2CCCCC2)C(=O)[C@@]2(C)CO2)cc1`, the IC50 is more than 100 µM.

In the case of `COc1ccc(C[C@H](NC(=O)[C@H](C)NC(=O)CN2CCOCC2)C(=O)N[C@@H](C[C@H]2CCCC3CCCCC32)C(=O)[C@@]2(C)CO2)cc1` (stereo partly drawn), the IC50 was more than 100 µM.

In turn, `COc1ccc(C[C@H](NC(=O)[C@H](C)NC(=O)CN2CCOCC2)C(=O)N[C@@H](CC2CCCC3CCCCC32)C(=O)[C@@]2(C)CO2)cc1` (stereo partly drawn) came in with an IC50 of more than 100 µM.

For the next experiment, the target named is T4, Proteasome Macropain subunit MB1 (Homo sapiens, UniProt P28074).
T4 sequence (P28074 whole entry): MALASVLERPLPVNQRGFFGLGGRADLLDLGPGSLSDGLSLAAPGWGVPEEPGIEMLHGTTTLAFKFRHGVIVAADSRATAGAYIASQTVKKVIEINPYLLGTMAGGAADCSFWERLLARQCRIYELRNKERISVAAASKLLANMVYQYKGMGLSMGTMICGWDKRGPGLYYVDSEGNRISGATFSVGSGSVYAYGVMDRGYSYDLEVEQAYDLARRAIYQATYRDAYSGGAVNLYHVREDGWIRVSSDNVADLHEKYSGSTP
Kind of experiment: Inhibition of 20S constitutive proteasome beta 5 chymotrypsin-like activity in human Raji cell lysates after 1 hr by competitive ABPP assay. It is filed as subcellular, Lysate.
`COc1ccc(C[C@H](NC(=O)[C@H](C)NC(=O)CN2CCOCC2)C(=O)N[C@@H](C[C@@H]2CCCc3ccccc32)C(=O)[C@@]2(C)CO2)cc1`: the IC50 is more than 100 µM.

In the case of `COc1ccc(C[C@H](NC(=O)[C@H](C)NC(=O)CN2CCOCC2)C(=O)N[C@@H](C[C@H]2CCCc3ccccc32)C(=O)[C@@]2(C)CO2)cc1`, the IC50 is more than 100 µM.

Regarding `COc1ccc(C[C@H](NC(=O)[C@H](C)NC(=O)CN2CCOCC2)C(=O)N[C@@H](C[C@@H]2CCC[C@H]3CCCC[C@H]32)C(=O)[C@@]2(C)CO2)cc1`, the IC50 is more than 100 µM.

Regarding `COc1ccc(C[C@H](NC(=O)[C@H](C)NC(=O)CN2CCOCC2)C(=O)N[C@@H](CCC2CCCCC2)C(=O)[C@@]2(C)CO2)cc1`, the IC50 turned out to be 5 µM. In other words, the single-digit micromolar range.

Take `COc1ccc(C[C@H](NC(=O)[C@H](C)NC(=O)CN2CCOCC2)C(=O)N[C@@H](C[C@H]2CCCC3CCCCC32)C(=O)[C@@]2(C)CO2)cc1` (stereo partly drawn): the IC50 is more than 100 µM.

`COc1ccc(C[C@H](NC(=O)[C@H](C)NC(=O)CN2CCOCC2)C(=O)N[C@@H](CC2CCCC3CCCCC32)C(=O)[C@@]2(C)CO2)cc1` (stereo partly drawn) showed an IC50 of more than 100 µM.
